From PubChem
Compounds with a hit are over-represented: about 1.7% of the library has one in this group of screens.
STEP inh: STEP (human) phosphatase inhibition | recombinant STEP, OMFP fluorogenic substrate, fluorescence | P54829 | inhibition, % at 20 µM | hit rate 0.25% among 360,000;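 active = inhibition at 20 µM, scaled per plate between control wells, above about 37%, limit read from the data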
Target sequence (P54829 whole entry, looked up): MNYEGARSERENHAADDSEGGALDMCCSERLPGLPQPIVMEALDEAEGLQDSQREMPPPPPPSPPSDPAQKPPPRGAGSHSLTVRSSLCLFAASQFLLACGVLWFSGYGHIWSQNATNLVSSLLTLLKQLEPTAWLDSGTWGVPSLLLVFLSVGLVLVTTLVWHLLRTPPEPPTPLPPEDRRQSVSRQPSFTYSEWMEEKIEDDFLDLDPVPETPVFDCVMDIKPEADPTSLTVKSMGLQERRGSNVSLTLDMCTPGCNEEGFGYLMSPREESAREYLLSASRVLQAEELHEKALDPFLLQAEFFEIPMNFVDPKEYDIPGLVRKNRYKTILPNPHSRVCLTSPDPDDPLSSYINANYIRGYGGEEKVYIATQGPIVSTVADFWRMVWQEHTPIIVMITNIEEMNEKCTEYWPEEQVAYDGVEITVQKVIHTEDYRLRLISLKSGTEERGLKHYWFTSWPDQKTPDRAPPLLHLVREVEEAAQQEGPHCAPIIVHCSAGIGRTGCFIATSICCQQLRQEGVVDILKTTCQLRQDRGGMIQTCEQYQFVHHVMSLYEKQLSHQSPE
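Material: STEP (striatal-enriched tyrosine phosphatase) enzyme, cell-free | Medium: 50 mM Bis-Tris pH 6.0 with 2.5 mM DTT and 0.005% Tween 20 | Read-out: Percent inhibition scaled to no-enzyme and uninhibited-enzyme controls, plate-pattern corrected | Signal: Fluorescence read at 480 nm ex / 540 nm em | Times: 20 min reaction, room temperature, in the dark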
DNMT1 block: blocks human DNA methyltransferase DNMT1; P26358; DNMT1 molecular beacon, Hinp1I cleavage, fluorescence; inhibition (reported as % activation of signal), % at 10 µM; hit rate 0.83% among 360,000; AID 588458; in the data active = inhibition above about 50%
LMPTP inh: blocks human LMPTP phosphatase; hit rate 0.22% among 360,000; AID 651560; inhibition, % at 20 µM; P24666; recombinant LMPTP-A, OMFP fluorogenic substrate, fluorescence intensity;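 active = compounds that cut the enzyme signal by at least half of the control window in the single-dose screen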
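Buffer or medium: Bis-Tris pH 6.0, DTT, detergent; Assay system: LMPTP-A enzyme; Quantity: 0.625 nM enzyme; Detection: endpoint fluorescence intensity; Times: 50 min dark incubation at room temperature; Controls: substrate-only low control, DMSO enzyme-plus-substrate high control; Doses: single 20 µM dose; Read-out: percent inhibition versus substrate-only and uninhibited controls; Reagent: 400 µM OMFP.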
Scp1 inh: inhibitors of human Scp-1 phosphatase | inhibition, % at 20 µM | Recombinant Scp1, phosphopeptide, malachite green phosphate absorbance | Q9GZU7 | hit rate 0.88% among 340,000;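 active = inhibition above about 50% at 20 µM, limit read from the data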
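System: SCP-1 catalytic domain; Reagent: Phospho 17-mer peptide substrate; Doses: one concentration, 20 µM, with 1.0% DMSO; Incubation: 45 min room-temperature reaction, 5 min colour, 30 min stabiliser; Signal: Phosphate-binding colour reagent, absorbance read at 630 nm.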
SUMO1-SIM PPI: modulators of human SUMO1-mediated protein-protein interactions; P63165; SUMO1 binding to a labelled peptide, TR-FRET, 1 h; inhibition, % at 20 µM; hit rate 0.33% among 360,000; AID 602429; in the data active = inhibition above about 37%
Target sequence (P63165 whole entry, looked up): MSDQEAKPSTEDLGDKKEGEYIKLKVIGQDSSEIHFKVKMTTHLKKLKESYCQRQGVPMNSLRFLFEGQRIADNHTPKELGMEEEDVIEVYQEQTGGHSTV
Scp-1 conf: Scp-1 (human) inhibition, single-dose confirmed | AID 540281 | hit rate 61% among 2,500 | shares compounds with Scp1 inh | recombinant SCP-1 catalytic domain, phosphate release, malachite green absorbance | inhibition, % at 20 µM
MG interference: interferes with malachite green readout, flagging false Scp-1 hits | AID 540313 | 2,500 tested, under 10 active | apparent inhibition (interference), % at 20 µM | shares compounds with Scp1 inh | Colorimetric interference counterscreen, malachite green absorbance 630 nm;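 also: compounds added after enzyme reaction finished so only phosphate colour detection is probed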
Scp-1 Tm shift: binds human Scp-1, shifting its melting temperature; shares compounds with Scp1 inh; Recombinant SCP1, Sypro Orange thermal shift Tm; thermal shift relative to vanadate control, % at 40 µM; hit rate 25% among 1,500;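 active = substances whose mean melting-temperature shift, as a percentage of the reference inhibitor's shift, reaches about 5.3%, limit read from the data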
DNMT1 confirm: DNMT1 inhibition confirmation, single concentration. inhibition, % at 10 µM. DNMT1 molecular beacon HinP1I cleavage, fluorescence. AID 602385. shares compounds with DNMT1 block. hit rate 8% among 2,300;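 active = average inhibition of at least 30% in the single-concentration confirmation test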
Beacon interf: counter-screen for DNMT1 inhibitors: spectral interference; shares compounds with DNMT1 block; DNMT1 molecular beacon spectral interference counterscreen, fluorescence 485/520; activation (fluorescence interference), % at 10 µM; hit rate 1% among 2,300; AID 602387;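 active = activation of at least 30% at 10 µM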;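 also: DNMT1 catalytic domain with a HinP1I cleavage step and a FAM/dabcyl DNA beacon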
STEP conf: confirmation of human STEP phosphatase inhibitors; shares compounds with STEP inh; inhibition, % at 20 µM; AID 623866; hit rate 32% among 520; recombinant STEP, OMFP fluorogenic substrate, fluorescence; call rule not given here
Large screens that a line does not name were inactive (follow-up assays come after a bar, where shown).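 The calls were made as follows, unless noted: active = inhibition of at least 30% at 20 µM; inactive = the rest.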

COc1ccc2cc3c(N)nn(C(=O)c4cccc([N+](=O)[O-])c4)c3nc2c1	STEP inh 98, DNMT1 block 77, LMPTP inh 66, Scp1 inh 98, SUMO1-SIM PPI 53 | Scp-1 conf 79 | MG interference inactive | Scp-1 Tm shift inactive | DNMT1 confirm inactive | Beacon interf inactive | STEP conf inactive
O=C(O)c1ccc(/C=N/NC(=O)c2cc3c(ccc4ccccc43)o2)cc1	STEP inh 98, LMPTP inh 67, Scp1 inh 79 | Scp-1 conf 71 | MG interference inactive | Scp-1 Tm shift inactive | STEP conf inactive
COc1cc(NCCCn2ccc(NC(=O)OCc3ccccc3)nc2=O)cc(OC)c1OC	none | Scp-1 conf inactive | MG interference inactive
O=C(N/N=C/c1ccc(Cl)cc1)c1ccc2c(c1)OCO2	STEP inh 93, Scp1 inh 103 | Scp-1 conf 91 | MG interference inactive | Scp-1 Tm shift inactive | STEP conf inactive
COC(=O)COc1ccc2oc(=O)cc(-c3cc4cccc(OC)c4o3)c2c1	STEP inh 75, LMPTP inh 61, Scp1 inh 75, SUMO1-SIM PPI 40 | Scp-1 conf 56 | MG interference inactive | Scp-1 Tm shift inactive | STEP conf inactive
O=C1c2ccccc2C(=O)c2c1cccc2N1CCCC1	none
CC(C)NC(=O)CN1CCC(c2ccccc2)C(O)C1 (stereo not drawn)	none
O=C1NC(=S)N(C(=O)c2ccc(F)cc2)/C1=C/c1cccnc1	STEP inh 43, Scp1 inh 95 | Scp-1 conf 56 | MG interference inactive | Scp-1 Tm shift inactive | STEP conf inactive
O=C(N/N=C\c1ccc(OC(=O)c2cccs2)cc1)c1ccc(Cl)cc1	STEP inh 94, LMPTP inh 94, Scp1 inh 96 | Scp-1 conf 81 | MG interference inactive | Scp-1 Tm shift inactive | STEP conf inactive
CCCc1cc(CN(C)C(=O)CC2C(=O)NCCN2Cc2ccccc2C)[nH]n1 (stereo not drawn)	none
O=C(N/N=C/c1ccc(F)cc1)c1cc(-c2ccc3c(c2)OCO3)n[nH]1	STEP inh 42, Scp1 inh 56 | Scp-1 conf 35 | MG interference inactive | Scp-1 Tm shift inactive | STEP conf 36
O=C1NC(=Nc2cccnc2)S/C1=C/c1ccc(F)cc1	STEP inh 61, Scp1 inh 87 | Scp-1 conf 50 | MG interference inactive | Scp-1 Tm shift inactive | STEP conf inactive
O=C(N/N=C/c1ccc(Cl)c([N+](=O)[O-])c1)c1ccc2c(c1)OCCO2	STEP inh 94, DNMT1 block 80, LMPTP inh 89, Scp1 inh 105, SUMO1-SIM PPI 80 | Scp-1 conf 78 | MG interference inactive | Scp-1 Tm shift inactive | DNMT1 confirm inactive | Beacon interf inactive | STEP conf 46
CCOC(=O)N1CCN(S(=O)(=O)c2ccc3[nH]cc(C(=O)O)c(=O)c3c2)CC1	none
FC(F)(F)c1ccc(Nc2nnnc3ccccc23)cc1	STEP inh 97, LMPTP inh 51, Scp1 inh 73 | Scp-1 conf 62 | MG interference inactive | Scp-1 Tm shift inactive | STEP conf inactive
O=C(N/N=C/c1cccc([N+](=O)[O-])c1)c1cc2c(ccc3ccccc32)o1	STEP inh 99, LMPTP inh 64, Scp1 inh 99 | Scp-1 conf 68 | MG interference inactive | Scp-1 Tm shift inactive | STEP conf inactive
Cc1cc(C)c(NC(=O)Cn2nnc(C(=O)NCCc3ccccc3)c2N)c(C)c1	none
O=C(O)CC/C(=N\Nc1ccc(S(=O)(=O)N2CCCC2)cc1[N+](=O)[O-])c1cccs1	STEP inh 97, Scp1 inh 63 | Scp-1 conf 57 | MG interference inactive | Scp-1 Tm shift 16 | STEP conf 83
O=C(COC(=O)COc1ccccc1)NCc1ccco1	none
O=C(N/N=C/c1ccc(OC(=O)c2ccc3c(c2)OCO3)cc1)c1cncc(Br)c1	STEP inh 99, DNMT1 block 117, LMPTP inh 86, Scp1 inh 94 | Scp-1 conf 86 | MG interference inactive | Scp-1 Tm shift inactive | DNMT1 confirm inactive | Beacon interf inactive | STEP conf inactive
O=C(Nc1cccc(-c2nc3ccccc3s2)c1)c1cc(=O)c2ccccc2o1	STEP inh 80, DNMT1 block 52, Scp1 inh 72 | Scp-1 conf 43 | MG interference inactive | Scp-1 Tm shift inactive | DNMT1 confirm inactive | Beacon interf inactive | STEP conf inactive
Cc1c(C(=O)NCCN2CCOC2=O)oc2c(F)cccc12	none | Scp-1 conf inactive | MG interference inactive
CSc1nc(N)nc2c1ncn2C1OC(CO)C(O)C1O (stereo not drawn)	none | Scp-1 conf inactive | MG interference inactive
CCOc1ccccc1NC(=O)CSc1ccc([N+](=O)[O-])cc1	none
CCOc1cc(/C=C2/NC(=O)NC2=O)cc(Br)c1OCc1ccc(C(=O)O)cc1	STEP inh 96, LMPTP inh 56, Scp1 inh 73 | Scp-1 conf 88 | MG interference inactive | Scp-1 Tm shift inactive | STEP conf inactive
COc1ccc(CC(=O)Nc2cccc(-c3ccc4nnc(C)n4n3)c2)cc1OC	none
O=C(O)c1ccc(Nc2nc(-c3ccc([N+](=O)[O-])cc3)nc3ccccc23)cc1	STEP inh 89, LMPTP inh 63, Scp1 inh 82 | Scp-1 conf 57 | MG interference inactive | Scp-1 Tm shift 9.2 | STEP conf inactive
O=C1NN(c2cccc(Br)c2)C(=O)/C1=C\c1ccc(N2CCOCC2)cc1	STEP inh 82, DNMT1 block 65, LMPTP inh 66, Scp1 inh 52 | Scp-1 conf 48 | MG interference inactive | Scp-1 Tm shift inactive | DNMT1 confirm inactive | Beacon interf inactive | STEP conf 72
